ChEMBL document CHEMBL1140412, “F-18 stilbenes as PET imaging agents for detecting beta-amyloid plaques in the brain” (J Med Chem, 2005)

How the values were obtained:
[1] = Biodistribution in ICR mouse skin 2 min. after iv injection of [18F]-compound in 0.1% bovine serum albumin solution, n = 3; format: ADME, organism-based, Zone of skin; settings: in vivo
Method in brief: (§1)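 Male ICR mice (22-25 g) under isoflurane anesthesia received 0.15 mL of 0.1% BSA solution containing 5-10 μCi [¹⁸F]tracer by tail-vein injection; n = 3 per time point. Killed by cervical dislocation, organs removed, weighed and gamma-counted. %dose/g derived from sample counts vs. diluted initial dose; blood total activity assumed as 7% of body weight. Mean ± SD.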

[2] = Biodistribution in ICR mouse brain 2 hr after iv injection of [18F]-compound in 0.1% bovine serum albumin solution, n = 3; format: ADME, organism-based; settings: in vivo; method in brief: as §1
[3] = Biodistribution in ICR mouse lung 30 min. after iv injection of [18F]-compound in 0.1% bovine serum albumin solution, n = 3; format: ADME, organism-based; settings: in vivo, 0.5 h; method in brief: as §1
[4] = Biodistribution in ICR mouse heart 1 hr after iv injection of [18F]-compound in 0.1% bovine serum albumin solution, n = 3; format: ADME, organism-based; settings: in vivo; method in brief: as §1
[5] = Biodistribution in ICR mouse kidney 2 hr after iv injection of [18F]-compound in 0.1% bovine serum albumin solution, n = 3; format: ADME, organism-based; settings: in vivo; method in brief: as §1
[6] = Biodistribution in ICR mouse skin 30 min. after iv injection of [18F]-compound in 0.1% bovine serum albumin solution, n = 3; format: ADME, organism-based, Zone of skin; settings: in vivo, 0.5 h; method in brief: as §1
[7] = Biodistribution in ICR mouse blood 30 min. after iv injection of [18F]-compound in 0.1% bovine serum albumin solution, n = 3; format: ADME, organism-based; settings: in vivo, 0.5 h; method in brief: as §1
[8] = Biodistribution in ICR mouse kidney 2 min. after iv injection of [18F]-compound in 0.1% bovine serum albumin solution, n = 3; format: ADME, organism-based; settings: in vivo; method in brief: as §1
[9] = Biodistribution in ICR mouse muscle 2 min. after iv injection of [18F]-compound in 0.1% bovine serum albumin solution, n = 3; format: ADME, organism-based, Muscle tissue; settings: in vivo; method in brief: as §1
[10] = Biodistribution in ICR mouse blood 1 hr after iv injection of [18F]-compound in 0.1% bovine serum albumin solution, n = 3; format: ADME, organism-based; settings: in vivo; method in brief: as §1
[11] = Biodistribution in ICR mouse lung 2 hr after iv injection of [18F]-compound in 0.1% bovine serum albumin solution, n = 3; format: ADME, organism-based; settings: in vivo; method in brief: as §1
[12] = Biodistribution in ICR mouse spleen 1 hr after iv injection of [18F]-compound in 0.1% bovine serum albumin solution, n = 3; format: ADME, organism-based; settings: in vivo; method in brief: as §1
[13] = Biodistribution in ICR mouse blood 2 min. after iv injection of [18F]-compound in 0.1% bovine serum albumin solution, n = 3; format: ADME, organism-based; settings: in vivo; method in brief: as §1
[14] = Biodistribution in ICR mouse liver 30 min. after iv injection of [18F]-compound in 0.1% bovine serum albumin solution, n = 3; format: ADME, organism-based; settings: in vivo, 0.5 h; method in brief: as §1
[15] = Biodistribution in ICR mouse liver 2 hr after iv injection of [18F]-compound in 0.1% bovine serum albumin solution, n = 3; format: ADME, organism-based; settings: in vivo; method in brief: as §1
[16] = Biodistribution in ICR mouse muscle 30 min. after iv injection of [18F]-compound in 0.1% bovine serum albumin solution, n = 3; format: ADME, organism-based, Muscle tissue; settings: in vivo, 0.5 h; method in brief: as §1
[17] = Biodistribution in ICR mouse heart 2 hr after iv injection of [18F]-compound in 0.1% bovine serum albumin solution, n = 3; format: ADME, organism-based; settings: in vivo; method in brief: as §1
[18] = Biodistribution in ICR mouse bone 2 min. after iv injection of [18F]-compound in 0.1% bovine serum albumin solution, n = 3; format: ADME, organism-based, Bone element; settings: in vivo; method in brief: as §1
[19] = Biodistribution in ICR mouse bone 30 min. after iv injection of [18F]-compound in 0.1% bovine serum albumin solution, n = 3; format: ADME, organism-based, Bone element; settings: in vivo, 0.5 h; method in brief: as §1
[20] = Biodistribution in ICR mouse heart 30 min. after iv injection of [18F]-compound in 0.1% bovine serum albumin solution, n = 3; format: ADME, organism-based; settings: in vivo, 0.5 h; method in brief: as §1
[21] = Biodistribution in ICR mouse heart 2 min. after iv injection of [18F]-compound in 0.1% bovine serum albumin solution, n = 3; format: ADME, organism-based; settings: in vivo; method in brief: as §1
[22] = Biodistribution in ICR mouse liver 2 min. after iv injection of [18F]-compound in 0.1% bovine serum albumin solution, n = 3; format: ADME, organism-based; settings: in vivo; method in brief: as §1
[23] = Biodistribution in ICR mouse brain 1 hr after iv injection of [18F]-compound in 0.1% bovine serum albumin solution, n = 3; format: ADME, organism-based; settings: in vivo; method in brief: as §1
[24] = Biodistribution in ICR mouse kidney 30 min. after iv injection of [18F]-compound in 0.1% bovine serum albumin solution, n = 3; format: ADME, organism-based; settings: in vivo, 0.5 h; method in brief: as §1
[25] = Biodistribution in ICR mouse bone 1 hr after iv injection of [18F]-compound in 0.1% bovine serum albumin solution, n = 3; format: ADME, organism-based, Bone element; settings: in vivo; method in brief: as §1
[26] = Biodistribution in ICR mouse lung 2 min. after iv injection of [18F]-compound in 0.1% bovine serum albumin solution, n = 3; format: ADME, organism-based; settings: in vivo; method in brief: as §1
[27] = Biodistribution in ICR mouse spleen 2 min. after iv injection of [18F]-compound in 0.1% bovine serum albumin solution, n = 3; format: ADME, organism-based; settings: in vivo; method in brief: as §1
[28] = Biodistribution in ICR mouse bone 2 hr after iv injection of [18F]-compound in 0.1% bovine serum albumin solution, n = 3; format: ADME, organism-based, Bone element; settings: in vivo; method in brief: as §1
[29] = Biodistribution in ICR mouse skin 1 hr after iv injection of [18F]-compound in 0.1% bovine serum albumin solution, n = 3; format: ADME, organism-based, Zone of skin; settings: in vivo; method in brief: as §1
[30] = Biodistribution in ICR mouse lung 1 hr after iv injection of [18F]-compound in 0.1% bovine serum albumin solution, n = 3; format: ADME, organism-based; settings: in vivo; method in brief: as §1
[31] = Biodistribution in ICR mouse skin 2 hr after iv injection of [18F]-compound in 0.1% bovine serum albumin solution, n = 3; format: ADME, organism-based, Zone of skin; settings: in vivo; method in brief: as §1
[32] = Biodistribution in ICR mouse kidney 1 hr after iv injection of [18F]-compound in 0.1% bovine serum albumin solution, n = 3; format: ADME, organism-based; settings: in vivo; method in brief: as §1
[33] = Biodistribution in ICR mouse brain 30 min. after iv injection of [18F]-compound in 0.1% bovine serum albumin solution, n = 3; format: ADME, organism-based; settings: in vivo, 0.5 h; method in brief: as §1
[34] = Biodistribution in ICR mouse muscle 1 hr after iv injection of [18F]-compound in 0.1% bovine serum albumin solution, n = 3; format: ADME, organism-based, Muscle tissue; settings: in vivo; method in brief: as §1
[35] = Biodistribution in ICR mouse muscle 2 hr after iv injection of [18F]-compound in 0.1% bovine serum albumin solution, n = 3; format: ADME, organism-based, Muscle tissue; settings: in vivo; method in brief: as §1
[36] = Biodistribution in ICR mouse blood 2 hr after iv injection of [18F]-compound in 0.1% bovine serum albumin solution, n = 3; format: ADME, organism-based; settings: in vivo; method in brief: as §1
[37] = Biodistribution in ICR mouse spleen 2 hr after iv injection of [18F]-compound in 0.1% bovine serum albumin solution, n = 3; format: ADME, organism-based; settings: in vivo; method in brief: as §1
[38] = Biodistribution in ICR mouse liver 1 hr after iv injection of [18F]-compound in 0.1% bovine serum albumin solution, n = 3; format: ADME, organism-based; settings: in vivo; method in brief: as §1
[39] = Biodistribution in ICR mouse brain 2 min. after iv injection of [18F]-compound in 0.1% bovine serum albumin solution, n = 3; format: ADME, organism-based; settings: in vivo; method in brief: as §1
[40] = Biodistribution in ICR mouse spleen 30 min. after iv injection of [18F]-compound in 0.1% bovine serum albumin solution, n = 3; format: ADME, organism-based; settings: in vivo, 0.5 h; method in brief: as §1
[41] = molecular target: Amyloid-beta precursor protein (Homo sapiens, UniProt P05067); experiment: Inhibition constant for I-125-IMPY binding to amyloid plaques in Alzheimers disease brain homogenates; format: tissue-based
Method in brief: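 Competition binding in pooled postmortem AD cortical homogenates (dissected gray/white matter, ~100 mg wet tissue/ml PBS pH 7.4; 20-50 μg per tube). [¹²⁵I]IMPY at 0.04-0.06 nM; inhibitors 10^-5-10^-10 M in PBS with 0.1% BSA. Nonspecific binding with 600 nM IMPY. Incubated 2 hr at 37°C, GF/B filtration, PBS washes, gamma counting. Ki from nonlinear regression.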

Sequence of Amyloid-beta precursor protein (P05067 whole entry): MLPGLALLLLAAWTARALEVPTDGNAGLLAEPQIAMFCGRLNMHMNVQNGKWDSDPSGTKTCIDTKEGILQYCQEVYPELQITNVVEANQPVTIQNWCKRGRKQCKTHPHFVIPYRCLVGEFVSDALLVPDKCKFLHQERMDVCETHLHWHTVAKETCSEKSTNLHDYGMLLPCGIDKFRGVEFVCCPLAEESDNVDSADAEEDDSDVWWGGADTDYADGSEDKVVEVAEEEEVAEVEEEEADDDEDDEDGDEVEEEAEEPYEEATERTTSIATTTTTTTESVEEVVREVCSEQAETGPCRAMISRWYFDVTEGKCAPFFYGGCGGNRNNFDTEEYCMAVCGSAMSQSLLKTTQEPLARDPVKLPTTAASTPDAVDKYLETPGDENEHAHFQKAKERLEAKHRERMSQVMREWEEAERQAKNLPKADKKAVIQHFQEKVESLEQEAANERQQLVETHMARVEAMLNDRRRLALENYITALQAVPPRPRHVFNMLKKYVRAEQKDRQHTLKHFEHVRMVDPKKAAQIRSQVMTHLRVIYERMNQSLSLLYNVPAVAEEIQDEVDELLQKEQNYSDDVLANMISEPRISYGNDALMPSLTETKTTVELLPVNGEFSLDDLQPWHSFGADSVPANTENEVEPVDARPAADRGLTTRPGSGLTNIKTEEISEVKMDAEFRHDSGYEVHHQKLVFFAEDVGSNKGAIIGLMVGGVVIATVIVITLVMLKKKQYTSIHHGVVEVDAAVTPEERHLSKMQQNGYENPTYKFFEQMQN

## CN(C)c1ccc(/C=C/c2ccc(OCC(CO)C[18F])cc2)cc1 (stereo not given)
[1]
  Biodistribution: 0.67 %Dose/g
[2]
  Biodistribution: 1.37 %Dose/g
[3]
  Biodistribution: 12.93 %Dose/g
[4]
  Biodistribution: 1.45 %Dose/g
[5]
  Biodistribution: 2.19 %Dose/g
[6]
  Biodistribution: 1.69 %Dose/g
[7]
  Biodistribution: 1.65 %Dose/g
[8]
  Biodistribution: 13.32 %Dose/g
[9]
  Biodistribution: 0.84 %Dose/g
[10]
  Biodistribution: 1.51 %Dose/g
[11]
  Biodistribution: 3.74 %Dose/g
[12]
  Biodistribution: 1.24 %Dose/g
[13]
  Biodistribution: 1.79 %Dose/g
[14]
  Biodistribution: 14.65 %Dose/g
[15]
  Biodistribution: 9.51 %Dose/g
[16]
  Biodistribution: 1.53 %Dose/g
[17]
  Biodistribution: 0.91 %Dose/g
[18]
  Biodistribution: 1.57 %Dose/g
[19]
  Biodistribution: 2.06 %Dose/g
[20]
  Biodistribution: 2.76 %Dose/g
[21]
  Biodistribution: 10.43 %Dose/g
[22]
  Biodistribution: 14.13 %Dose/g
[23]
  Biodistribution: 2.97 %Dose/g
[24]
  Biodistribution: 4.64 %Dose/g
[25]
  Biodistribution: 6.5 %Dose/g
[26]
  Biodistribution: 93.4 %Dose/g
[27]
  Biodistribution: 4.43 %Dose/g
[28]
  Biodistribution: 8.63 %Dose/g
[29]
  Biodistribution: 1.65 %Dose/g
[30]
  Biodistribution: 5 %Dose/g
[31]
  Biodistribution: 1 %Dose/g
[32]
  Biodistribution: 2.97 %Dose/g
[33]
  Biodistribution: 5.21 %Dose/g
[34]
  Biodistribution: 1.22 %Dose/g
[35]
  Biodistribution: 0.66 %Dose/g
[36]
  Biodistribution: 1.18 %Dose/g
[37]
  Biodistribution: 0.99 %Dose/g
[38]
  Biodistribution: 13.46 %Dose/g
[39]
  Biodistribution: 5.55 %Dose/g
[40]
  Biodistribution: 2.45 %Dose/g
[41]
  Ki: 15 nM

## Nc1ccc(/C=C/c2ccc(O)cc2)cc1
[41]
  Ki: 95 nM

## Cc1ccc(S(=O)(=O)OCC(CO)COc2ccc(/C=C/c3ccc(N(C)C)cc3)cc2)cc1 (stereo not given)
[41]
  Ki: 150 nM

## CN(C)c1ccc(/C=C/c2ccc(OCC(CO)Cc3ccc(Br)cc3)cc2)cc1 (stereo not given)
[41]
  Ki: 80 nM

## CN(C)c1ccc(/C=C/c2ccc(OCC(CO)CO)cc2)cc1
[41]
  Ki: 38 nM
